Laboratory results from ChEMBL document CHEMBL1126276, “Synthesis and antimalarial properties of 1-imino derivatives of 7-chloro-3-substituted-3,4-dihydro-1,9(2H,10H)-acridinediones and related structures” (J Med Chem, 1992).
“And” between values parts separate entries of the source, which are not always exact repeats. Identical values can stand only once.

Key:
Assay type in all cases: functional
[1] = tested on: Plasmodium berghei; assay: Antimalarial activity in Plasmodium berghei infected mice (Mus musculus) after subcutaneous 160 mg/kg dose
Method in brief: (§1)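 Normal drug-sensitive P. berghei strain in mice. Compound dissolved or suspended in sesame or peanut oil, given parenterally as a single subcutaneous dose 72 h postinfection.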

[2] = tested on: Plasmodium berghei; assay: Antimalarial activity in Plasmodium berghei infected mice (Mus musculus) after subcutaneous 320 mg/kg dose; method in brief: as §1
[3] = tested on: Plasmodium berghei; assay: Antimalarial activity in Plasmodium berghei infected mice (Mus musculus) after subcutaneous 640 mg/kg dose; method in brief: as §1
[4] = tested on: Plasmodium berghei; assay: Antimalarial activity in Plasmodium berghei infected mice (Mus musculus) after 160 mg/kg subcutaneous dose
Method in brief: (§2)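 […] in mice infected with a normal drug-sensitive P. berghei strain. Compound dissolved or suspended in sesame or peanut oil, given as a single subcutaneous dose 72 h postinfection.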

[5] = tested on: Plasmodium berghei; assay: Antimalarial activity in Plasmodium berghei infected mice (Mus musculus) after 20 mg/kg subcutaneous dose; method in brief: as §2
[6] = tested on: Plasmodium berghei; assay: Antimalarial activity in Plasmodium berghei infected mice (Mus musculus) after 320 mg/kg subcutaneous dose; method in brief: as §2
[7] = tested on: Plasmodium berghei; assay: Antimalarial activity Plasmodium berghei infected mice (Mus musculus) after 640 mg/kg subcutaneous dose; method in brief: as §2
[8] = tested on: Plasmodium berghei; assay: Antimalarial activity in Plasmodium berghei infected mice (Mus musculus) after 80 mg/kg subcutaneous dose; method in brief: as §2
[9] = tested on: Plasmodium berghei; assay: Antimalarial activity in Plasmodium berghei infected mice (Mus musculus) after 40 mg/kg subcutaneous dose; method in brief: as §2

Row | Compound | No. of cured mice [1] | No. of cured mice [2] | No. of cured mice [3] | Delta mean survival time [4] | Delta mean survival time [5] | Delta mean survival time [6] | Delta mean survival time [7] | Delta mean survival time [8] | Delta mean survival time [9] | No. of cured mice ([3]; 640 mg/kg) | Delta mean survival time ([7]; 640 mg/kg)
1 | O=C1CC(c2ccccc2)Cc2c1c(=O)c1cc(Cl)ccc1n2O (configuration not stated) | 2 | 2 | 3 | 5.7 | 1.8 | 9.3 | 11.5 | 5.6 | 4 | – | –
2 | CN(C)CCC/N=C1\CC(c2ccncc2)Cc2nc3ccc(Cl)cc3c(O)c21 (configuration not stated) | – | – | – | 1.3 | 0.7 | 2.5 | 4.3 | 1.3 | 0.1 | – | –
3 | COc1ccc(C2CC(=O)c3c(n(O)c4ccc(Cl)cc4c3=O)C2)cc1 (configuration not stated) | – | – | – | 1.4 | 0.6 | 4.6 | 5.7 | 1.2 | 0.6 | – | –
4 | Cc1ccc(C2C/C(=N\CCCN(C)C)c3c(nc4ccc(Cl)cc4c3O)C2)cc1 (configuration not stated) | – | 2 | 2 | 6.6 | – | 6.5 | 9.8 | 1.4 | 0.8 | – | –
5 | O=C1CC(c2ccc(Cl)c(Cl)c2)Cc2nc3ccc(Cl)cc3c(O)c21 (configuration not stated) | 1 | 1 | 2 | 7.7 | – | 10.2 | 11.2 | 2.1 | – | – | –
6 | CCC1/C(=N\CCCN(C)C)c2c(nc3ccc(Cl)cc3c2O)CC1c1ccc(C(F)(F)F)cc1 (configuration not stated) | – | 2 | – | – | 0.3 | 10 | – | 5.3 | 3.3 | 4 and 3 | 6.7 and 10.2
7 | Cc1ccc(C2C/C(=N\CCCN(C)C)c3c(n(O)c4ccc(Cl)cc4c3=O)C2)cc1 (configuration not stated) | – | 2 | 4 | 3 | – | 6 | 1 | 1.8 | 0.2 | – | –
8 | CN(C)CCC/N=C1\CC(c2ccc([N+](=O)[O-])cc2)Cc2nc3ccc(Cl)cc3c(O)c21 (configuration not stated) | – | – | 1 | 8.6 | 0.4 | 11.6 | 11.8 | 3 | 1 | – | –
9 | O=C1CC(c2ccc(Cl)c(Cl)c2)Cc2c1c(=O)c1ccccc1n2O (configuration not stated) | – | 1 | 2 | 5.1 | – | 7.7 | 12.6 | 3.1 | – | – | –
